pEC50, pIC50: −log10 of the molar value. Calls of active or inactive are those of the source. No cut-off for these calls is given here.
test system: SW480-ADH; assay: Effect on cellular PIP4K2B mRNA level in human SW480-ADH cells at 10 '-9 to 10 '-7 M after 48 hrs by RT-PCR analysis; type: functional, cell-based; details: not given
Summary of the method: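 SW480-ADH cells treated 48 h in medium with charcoal-treated FCS; vehicle controls. Quantitative RT-PCR: 95 °C 10 min, then 40 cycles of 95 °C 15 s and 60 °C 30 s. Expression normalized to RPLP0 by comparative C_T method. Measurements in triplicate.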

Structure (SMILES)	Activity
C=C1/C(=C\C=C2/CC[C@@H](CCCCCCC(C)(C)O)[C@]3(C)[C@@H]([C@H](C)CCCO)CC[C@@H]23)C[C@@H](O)C[C@@H]1O	inactive
C=C1/C(=C\C=C2/CC[C@@H](CCCCCCC(C)(C)O)[C@]3(C)[C@@H]([C@H](C)CCO)CC[C@@H]23)C[C@@H](O)C[C@@H]1O	inactive
C=C1/C(=C\C=C2/CC[C@@H](CCCCCCC(C)(C)O)[C@]3(C)[C@@H]([C@H](C)CO)CC[C@@H]23)C[C@@H](O)C[C@@H]1O	inactive
C=C1/C(=C\C=C2/CCC[C@]3(C)[C@@H]([C@H](C)CCCC(C)(C)O)CC[C@@H]23)C[C@@H](O)C[C@@H]1O [CALCITRIOL]	inactive

test system: Mus musculus; assay: Toxicity in CD-1 mouse assessed as body weight loss at 0.3 ug/kg, ip administered every other day for 3 weeks measured on day 21; type: organism-based; details: in vivo, 0.0003 mg/kg, 504 h
Summary of the method: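 Female CD-1 mice, 6–8 weeks, six per group. Dosed ip in sesame oil every other day for three weeks; vehicle controls. Body weight recorded every other day.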

Structure (SMILES)	Activity
C=C1/C(=C\C=C2/CC[C@@H](CCCCCCC(C)(C)O)[C@]3(C)[C@@H]([C@H](C)CCCO)CC[C@@H]23)C[C@@H](O)C[C@@H]1O	Non-toxic
C=C1/C(=C\C=C2/CC[C@@H](CCCCCCC(C)(C)O)[C@]3(C)[C@@H]([C@H](C)CCO)CC[C@@H]23)C[C@@H](O)C[C@@H]1O	Non-toxic
C=C1/C(=C\C=C2/CC[C@@H](CCCCCCC(C)(C)O)[C@]3(C)[C@@H]([C@H](C)CO)CC[C@@H]23)C[C@@H](O)C[C@@H]1O	Non-toxic
C=C1/C(=C\C=C2/CCC[C@]3(C)[C@@H]([C@H](C)CCCC(C)(C)O)CC[C@@H]23)C[C@@H](O)C[C@@H]1O [CALCITRIOL]	Non-toxic

test system: Mus musculus; assay: Increase in serum Calcium levels in CD-1 mouse at 0.3 ug/kg, ip administered every other day for 3 weeks measured on day 21; type: functional; details: not given
Summary of the method: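 Female CD-1 mice, 6–8 weeks, six per group. Dosed ip in sesame oil every other day for three weeks; vehicle controls. Serum calcium measured with a colorimetric calcium kit a day after the last dose (day 21). Shown as percentage of calcium increase over untreated mice, with the 1α,25-(OH)₂D₃ group set to 100%. SD reported.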

Structure (SMILES)	Activity
C=C1/C(=C\C=C2/CC[C@@H](CCCCCCC(C)(C)O)[C@]3(C)[C@@H]([C@H](C)CCCO)CC[C@@H]23)C[C@@H](O)C[C@@H]1O	1%
C=C1/C(=C\C=C2/CC[C@@H](CCCCCCC(C)(C)O)[C@]3(C)[C@@H]([C@H](C)CCO)CC[C@@H]23)C[C@@H](O)C[C@@H]1O	18%
C=C1/C(=C\C=C2/CC[C@@H](CCCCCCC(C)(C)O)[C@]3(C)[C@@H]([C@H](C)CO)CC[C@@H]23)C[C@@H](O)C[C@@H]1O	0%
C=C1/C(=C\C=C2/CCC[C@]3(C)[C@@H]([C@H](C)CCCC(C)(C)O)CC[C@@H]23)C[C@@H](O)C[C@@H]1O [CALCITRIOL]	100%

test system: SW480-ADH; assay: Induction of human SW480-ADH cell differentiation assessed as formation of compact epithelioid islands of highly adherent cells at 10 '-8 M after 48 hrs by phase-contrast microscopy; type: functional, cell-based; details: not given
Summary of the method: (§1)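 SW480-ADH colon cancer cells were treated for 48 h with compound or vehicle in medium with charcoal-treated FCS. Differentiation was scored as compact epithelioid islands of highly adherent cells. A representative experiment is shown.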

Structure (SMILES)	Activity
C=C1/C(=C\C=C2/CC[C@@H](CCCCCCC(C)(C)O)[C@]3(C)[C@@H]([C@H](C)CCCO)CC[C@@H]23)C[C@@H](O)C[C@@H]1O	inactive
C=C1/C(=C\C=C2/CC[C@@H](CCCCCCC(C)(C)O)[C@]3(C)[C@@H]([C@H](C)CCO)CC[C@@H]23)C[C@@H](O)C[C@@H]1O	inactive
C=C1/C(=C\C=C2/CC[C@@H](CCCCCCC(C)(C)O)[C@]3(C)[C@@H]([C@H](C)CO)CC[C@@H]23)C[C@@H](O)C[C@@H]1O	inactive
C=C1/C(=C\C=C2/CCC[C@]3(C)[C@@H]([C@H](C)CCCC(C)(C)O)CC[C@@H]23)C[C@@H](O)C[C@@H]1O [CALCITRIOL]	Active

test system: SW480-ADH; assay: Induction of human SW480-ADH cell differentiation assessed as formation of compact epithelioid islands of highly adherent cells at 10 '-7 M after 48 hrs by phase-contrast microscopy; type: functional, cell-based; details: not given; summary of the method: as §1

Structure (SMILES)	Activity
C=C1/C(=C\C=C2/CC[C@@H](CCCCCCC(C)(C)O)[C@]3(C)[C@@H]([C@H](C)CCCO)CC[C@@H]23)C[C@@H](O)C[C@@H]1O	Active
C=C1/C(=C\C=C2/CC[C@@H](CCCCCCC(C)(C)O)[C@]3(C)[C@@H]([C@H](C)CCO)CC[C@@H]23)C[C@@H](O)C[C@@H]1O	Active
C=C1/C(=C\C=C2/CC[C@@H](CCCCCCC(C)(C)O)[C@]3(C)[C@@H]([C@H](C)CO)CC[C@@H]23)C[C@@H](O)C[C@@H]1O	Active
C=C1/C(=C\C=C2/CCC[C@]3(C)[C@@H]([C@H](C)CCCC(C)(C)O)CC[C@@H]23)C[C@@H](O)C[C@@H]1O [CALCITRIOL]	Active

test system: MCF7; assay: Antiproliferative activity against human MCF7 cells at 10 '-7 M after 48 hrs by MTT assay relative to untreated-control; type: functional, cell-based; details: not given
Summary of the method: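 MCF-7 cells seeded at 5 × 10⁴ per well, treated 24 h later for 48 h in medium with charcoal-treated FCS; vehicle controls. MTT (0.5 μg/μL) added for 1 h, medium removed, formazan dissolved in DMSO, absorbance read at 570 nm. Three individual experiments averaged; SD shown.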

Structure (SMILES)	Activity
C=C1/C(=C\C=C2/CC[C@@H](CCCCCCC(C)(C)O)[C@]3(C)[C@@H]([C@H](C)CCCO)CC[C@@H]23)C[C@@H](O)C[C@@H]1O	Active
C=C1/C(=C\C=C2/CC[C@@H](CCCCCCC(C)(C)O)[C@]3(C)[C@@H]([C@H](C)CCO)CC[C@@H]23)C[C@@H](O)C[C@@H]1O	Active
C=C1/C(=C\C=C2/CC[C@@H](CCCCCCC(C)(C)O)[C@]3(C)[C@@H]([C@H](C)CO)CC[C@@H]23)C[C@@H](O)C[C@@H]1O	Active
C=C1/C(=C\C=C2/CCC[C@]3(C)[C@@H]([C@H](C)CCCC(C)(C)O)CC[C@@H]23)C[C@@H](O)C[C@@H]1O [CALCITRIOL]	Active

target: T1, Vitamin D3 receptor (Homo sapiens, UniProt P11473); assay: Binding affinity to VDR assessed as inhibition of fluorescent ligand by fluorescence polarization competition assay; details: not given
T1 sequence (P11473 whole entry): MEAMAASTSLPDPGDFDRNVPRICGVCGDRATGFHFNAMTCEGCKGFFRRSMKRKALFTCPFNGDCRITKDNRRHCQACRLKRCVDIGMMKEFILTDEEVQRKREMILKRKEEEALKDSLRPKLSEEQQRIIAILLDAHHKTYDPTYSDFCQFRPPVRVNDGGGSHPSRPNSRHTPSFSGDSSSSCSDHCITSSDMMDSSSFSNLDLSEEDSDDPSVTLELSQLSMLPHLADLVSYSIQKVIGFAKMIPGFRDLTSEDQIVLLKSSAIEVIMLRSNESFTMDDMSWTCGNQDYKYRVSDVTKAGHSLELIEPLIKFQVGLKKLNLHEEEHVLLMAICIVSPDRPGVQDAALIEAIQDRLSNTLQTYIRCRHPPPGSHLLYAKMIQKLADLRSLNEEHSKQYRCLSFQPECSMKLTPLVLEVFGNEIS

pIC50	Structure (SMILES)
7.80	C=C1/C(=C\C=C2/CC[C@@H](CCCCCCC(C)(C)O)[C@]3(C)[C@@H]([C@H](C)CCCO)CC[C@@H]23)C[C@@H](O)C[C@@H]1O
7.56	C=C1/C(=C\C=C2/CC[C@@H](CCCCCCC(C)(C)O)[C@]3(C)[C@@H]([C@H](C)CCO)CC[C@@H]23)C[C@@H](O)C[C@@H]1O
7.68	C=C1/C(=C\C=C2/CC[C@@H](CCCCCCC(C)(C)O)[C@]3(C)[C@@H]([C@H](C)CO)CC[C@@H]23)C[C@@H](O)C[C@@H]1O

target: T1, Vitamin D3 receptor; assay: Agonist activity at VDR in human MCF7 cells assessed as transcription of CYP24A1 gene after 24 hrs by luciferase reporter gene assay; type: functional, cell-based; details: not given

pEC50	Structure (SMILES)
8.24	C=C1/C(=C\C=C2/CC[C@@H](CCCCCCC(C)(C)O)[C@]3(C)[C@@H]([C@H](C)CCCO)CC[C@@H]23)C[C@@H](O)C[C@@H]1O
8.04	C=C1/C(=C\C=C2/CC[C@@H](CCCCCCC(C)(C)O)[C@]3(C)[C@@H]([C@H](C)CCO)CC[C@@H]23)C[C@@H](O)C[C@@H]1O
8.09	C=C1/C(=C\C=C2/CC[C@@H](CCCCCCC(C)(C)O)[C@]3(C)[C@@H]([C@H](C)CO)CC[C@@H]23)C[C@@H](O)C[C@@H]1O

— ChEMBL document CHEMBL2169862, “Synthesis and biological evaluation of 1α,25-dihydroxyvitamin D₃ analogues with a long side chain at C12 and short C17 side chains” (J Med Chem, 2012)
